pIC50: −log10 of the molar value. Starred links: 1 amine or outer side, 2 acyl side, 3 side chain; linkers in the order of their positions; H or OH if unused. Positions of bridges follow the written chain, without caps; N, C: chain ends. Non-standard residues stand in square brackets, D forms with d. Residues, ends and D or L forms follow the SMILES beside them. Chains are numbered I, II in the order given. Actinocin(9to1) = Cc1c2oc3c(C)ccc(C(=O)[*:1])c3nc-2c(C(=O)[*:2])c(N)c1=O; NMeV = CN[C@H](C(=O)O)C(C)C; Sar = CNCC(=O)O
What was measured:
MC-38 [1] = test: Activity against advanced carcinoma C38 Tumor in CDF1 Mice at dose 0.15 mg/kg measured as % inhibition of tumor; format: functional; settings: Mus musculus
B16 [2] = test: In vivo Antitumor activity against B16 melanoma cells at a optimal dose measured as %ILS (%increase life span); format: functional, Mus musculus
How it was run: (§1)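 BDF1 mice in groups of nine were implanted ip on day 0 with 0.2 mL of 1:5 (w/v) B16 melanoma brei; drugs were given ip. Survival is reported as median survival time in days with range, and as %ILS, with survivors counted on day 65 out of total injected.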

B16 [3] = test: In vivo Antitumor activity against B16 melanoma cells at dose 250 ug/Kg /inj measured as Mean survival time (MST); format: functional, Mus musculus; how it was run: as §1
MC-38 [4] = test: Activity against advanced carcinoma C38 Tumor in CDF1 Mice at dose 0.30 mg/kg measured as % inhibition of tumor; format: functional; settings: Mus musculus
MC-38 [5] = test: Activity against advanced carcinoma C38 Tumor in CDF1 Mice at dose 0.45 mg/kg measured as % inhibition of tumor; format: functional; settings: Mus musculus
MC-38 [6] = test: Activity against advanced carcinoma C38 Tumor in CDF1 Mice at dose 0.60 mg/kg measured as % inhibition of tumor; format: functional; settings: Mus musculus
MC-38 [7] = test: Mean survival time of treated /untreated group x100. (number of over 100-day survivors/ number of total mice in the group) at a dose 0.60 mg/kg; format: functional, Mus musculus; settings: dose 0.6 mg/kg
How it was run: (§2)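 CDF1 mice were implanted sc on day 0 with colon 38 adenocarcinoma fragments (70 mg) and given iv drug on days 1, 5 and 9. %T/C = median survival of treated / untreated × 100. Number of mice surviving over 100 days / group total is given in parentheses.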

MC-38 [8] = test: Mean survival time of treated /untreategroup x100. (number of over 100-day survivors/ number of total mice in the group) at a dose 0.075 mg/kg; format: functional, Mus musculus; how it was run: as §2
MC-38 [9] = test: Mean survival time of treated /untreategroup x100. (number of over 100-day survivors/ number of total mice in the group) at a dose 0.15 mg/kg; format: functional, Mus musculus; how it was run: as §2
MC-38 [10] = test: Mean survival time of treated /untreategroup x100. (number of over 100-day survivors/ number of total mice in the group) at a dose 0.30 mg/kg; format: functional, Mus musculus; settings: dose 0.3 mg/kg; how it was run: as §2
MC-38 [11] = test: Mean survival time of treated /untreategroup x100. (number of over 100-day survivors/ number of total mice in the group) at a dose 0.45 mg/kg; format: functional, Mus musculus; how it was run: as §2
MC-38 [12] = test: Number of toxic deaths/number of mice in a group of non tumored mice treated in parallel with the tumor-bearing mice and observed for 100 days at a dose 0.075 mg/Kg; value given as 0/9; format: functional, Mus musculus
How it was run: (§3)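 Non-tumored CDF1 mice were treated in parallel with colon 38 tumor-bearing mice: iv injections on days 1, 5 and 9, groups of nine. Deaths were counted over 100 days of observation and reported as toxic deaths / mice in group.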

MC-38 [13] = test: Number of toxic deaths/number of mice in a group of non tumored mice treated in parallel with the tumor-bearing mice and observed for 100 days at a dose 0.15 mg/Kg; value given as 1/9; format: toxicity; settings: mouse, in vivo, 2400 h; how it was run: as §3
MC-38 [14] = test: Number of toxic deaths/number of mice in a group of non tumored mice treated in parallel with the tumor-bearing mice and observed for 100 days at a dose 0.30 mg/Kg; value given as 0/9; format: functional, Mus musculus; how it was run: as §3
MC-38 [15] = test: Number of toxic deaths/number of mice in a group of non tumored mice treated in parallel with the tumor-bearing mice and observed for 100 days at a dose 0.45 mg/Kg; value given as 1/9; format: toxicity; settings: mouse, in vivo, 2400 h; how it was run: as §3
MC-38 [16] = test: Activity against advanced carcinoma C38 Tumor in CDF1 Mice at dose 0.075 mg/kg measured as % inhibition of tumor; format: functional; settings: Mus musculus
MC-38 [17] = test: Number of toxic deaths/number of mice in a group of non tumored mice treated in parallel with the tumor-bearing mice and observed for 100 days at a dose 0.60 mg/Kg; value given as 4/9; format: toxicity; settings: mouse, in vivo, 0.6 mg/kg, 2400 h; how it was run: as §3
HT-29 [18] = test: 50% inhibition of incorporationf precursor [3H]thymidine into DNA HT-29 cell lines; format: functional, cell-based; settings: Homo sapiens, HT-29, 2 h
How it was run: (§4)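 HT-29 colon carcinoma monolayers, 10^4 cells per well, five wells per concentration. Drug exposure lasted 2 h, with [³H]thymidine and [2-¹⁴C]uridine (0.5 μCi each) added for the last hour. Cells were washed, trypsinized, counted and precipitated onto glass-fiber filters with 10% TCA. Acid-precipitable radioactivity was measured. IC50 is the concentration inhibiting 50% of incorporation; data are averages of replicate experiments.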

P388 [19] = test: 50% inhibition of incorporation of precursor [3H]thymidine into DNA P388 cell lines; format: functional, cell-based; settings: Mus musculus, P388, 2 h
P388 [20] = test: 50% inhibition of incorporation precursor [14C]uridine into RNA P388 cell lines; format: functional, cell-based; settings: Mus musculus
Rattus norvegicus [21] = species on record: Rattus norvegicus; test: Percent of the unconverted metabolite from incubation mixture containing rat microsomes; format: functional
How it was run: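 Tritiated analogues were incubated with two systems. (T) sonicated P388 cell homogenates, 37 °C for 16 h. (M) liver microsomes from phenobarbital-induced rats, 6 h with an NADPH-generating system (glucose-6-phosphate dehydrogenase plus glucose 6-phosphate). Metabolites and water-soluble conjugates were isolated, separated by HPLC and expressed as percentages.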

Rattus norvegicus [22] = species on record: Rattus norvegicus; test: DNA-cleaving ability expressed as % of closed circular pBR322 DNA cleaved at 10 uM conc; format: functional
How it was run: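 pBR322 DNA (200 μM nucleotides) in 10 mM Tris·HCl pH 7.8 and 50 mM NaCl, with 4 mM Na₂S₂O₄ and 100 μM FeCl₂. Incubated with drug for 1 h at 20 °C, kept air-saturated. Supercoiled and open-circular forms were separated by agarose gel electrophoresis, stained with ethidium bromide and quantitated by densitometry. % cleaved was calculated from the open- and closed-circular amounts.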

Rattus norvegicus [23] = species on record: Rattus norvegicus; test: The formation of adrenochrome from epinephrine in the absence of SOD(super oxide dismutase); format: functional
How it was run: (§5)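 Drug-stimulated superoxide generation with rat liver microsomal enzymes and NADPH as cofactor. NADPH oxidation was read at 340 nm. Adrenochrome formed from epinephrine was read at 480 nm, with or without superoxide dismutase. % stimulation = [(drug-stimulated rate − basal rate)/basal rate] × 100. Values are mean ± standard error of triplicate analyses.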

Rattus norvegicus [24] = species on record: Rattus norvegicus; test: The formation of adrenochrome from epinephrine in the presence of SOD(super oxide dismutase); + denotes ' Inhibited'; format: functional; how it was run: as §5
Rattus norvegicus [25] = species on record: Rattus norvegicus; test: Stimulation of NADPH oxidation in the presence of rat liver microsomes; format: functional; how it was run: as §5
HT-29 [26] = test: 50% inhibition of incorporationf precursor [3H]thymidine into RNA HT-29 cell lines; format: functional, cell-based; settings: Homo sapiens, HT-29, 2 h; in the assay text read “[14C]uridine” for “[3H]thymidine”; how it was run: as §4
pBR322 plasmid DNA = test: DNA-cleaving ability expressed as % of closed circular pBR322 DNA cleaved at 100 uM conc
P388 (Mus musculus) = test: Percent of the unconverted metabolite from incubation mixture containing tumor cell homogenate(T)
P388 [27] = test: Antitumor activity in P388/ADR (adriamycin resistant), in male BDF1 mice measured as optimal dose at dose
P388 [28] = test: Antitumor activity in P388/S(AMD sensitive) in male BDF1 mice measured as optimal dose at dose 0.075-2.5 mg/kg/injection, ip
MC-38 [29] = test: Activity against advanced carcinoma C38 Tumor in CDF1 Mice at dose 2.0 mg/Kg measured as % inhibition of tumor; format: functional; settings: Mus musculus
MC-38 [30] = test: Activity against advanced carcinoma C38 Tumor in CDF1 Mice at dose 3.0 mg/Kg measured as % inhibition of tumor; format: functional; settings: Mus musculus
MC-38 [31] = test: Activity against advanced carcinoma C38 Tumor in CDF1 Mice at dose 4.0 mg/Kg measured as % inhibition of tumor; format: functional; settings: Mus musculus
MC-38 [32] = test: Mean survival time of treated / untreated group x100. (number of over 100-day survivors/number of total mice in the group) at a dose 3.0 mg/kg; format: functional, Mus musculus; how it was run: as §2
MC-38 [33] = test: Number of toxic deaths/number of mice in a group of non tumored mice treated in parallel with the tumor-bearing mice and observed for 100 days at a dose 2.0 mg/kg; value given as 0/9; format: functional, Mus musculus; how it was run: as §3
MC-38 [34] = test: Number of toxic deaths/number of mice in a group of non tumored mice treated in parallel with the tumor-bearing mice and observed for 100 days at a dose 3.0 mg/kg; value given as 0/9; format: functional, Mus musculus; how it was run: as §3
MC-38 [35] = test: Number of toxic deaths/number of mice in a group of non tumored mice treated in parallel with the tumor-bearing mice and observed for 100 days at a dose 4.0 mg/kg; value given as 3/9; format: toxicity, organism-based; design: dose 4 mg/kg; settings: mouse, in vivo, 2400 h; how it was run: as §3
MC-38 [36] = test: Number of toxic deaths/number of mice in a group of non tumored mice treated in parallel with the tumor-bearing mice and observed for 100 days at a dose 5.0 mg/kg; value given as 8/9; format: toxicity, organism-based; design: dose 5 mg/kg; settings: mouse, in vivo, 2400 h; how it was run: as §3
MC-38 [37] = test: Mean survival time of treated / untreated group x100. (number of over 100-day survivors/number of total mice in the group) at a dose 4.0 mg/kg; format: functional, Mus musculus; how it was run: as §2
P388 [38] = test: Antitumor activity in P388/S(AMD sensitive) in male BDF1 mice measured as optimal dose
P388 [39] = test: Antitumor activity in P388/ADR (adriamycin resistant), in male BDF1 mice measured as optimal dose at dose 2.5-4.5 mg/kg/ inj, ip

Cc1c2oc3c(C)ccc(C(=O)N[C@@H]4C(=O)N[C@H](C(C)C)C(=O)N5CCC[C@H]5C(=O)N(C)CC(=O)N(C)[C@@H](C(C)C)C(=O)O[C@@H]4C)c3nc-2c(C(=O)N[C@@H]2C(=O)N[C@H](C(C)C)C(=O)N3CCC[C@H]3C(=O)N(C)CC(=O)N(C)[C@@H](C(C)C)C(=O)O[C@@H]2C)c(N)c1=O [DACTINOMYCIN] (I: T[dV]P[Sar][NMeV] / II: T[dV]P[Sar][NMeV]; ester I:1-I:C, II:1-II:C; linker I:N-II:N via Actinocin(9to1))
inhibition in vivo at 0.15 mg/kg (MC-38 [1]): 30%
ILS (B16 [2]): 48%
MST (B16 [3]): 43
inhibition in vivo at 0.3 mg/kg (MC-38 [4]): 67%
inhibition in vivo at 0.45 mg/kg (MC-38 [5]): 83%
inhibition in vivo at 0.6 mg/kg (MC-38 [6]): 89%
T/C (MC-38 [7]): 103%
T/C (MC-38 [8]): 100%
T/C (MC-38 [9]): 107%
T/C (MC-38 [10]): 134%
T/C (MC-38 [11]): 170%
Toxic deaths (MC-38 [12]): 0
Toxic deaths (MC-38 [13]): 1
Toxic deaths (MC-38 [14]): 0
Toxic deaths (MC-38 [15]): 1
inhibition in vivo at 0.075 mg/kg (MC-38 [16]): 30%
Toxic deaths (MC-38 [17]): 4
pIC50 (HT-29 [18]): 6.05
pIC50 (P388 [19]): 5.96
pIC50 (P388 [20]): 7.30
Activity (Rattus norvegicus [21]): 100%
Activity (Rattus norvegicus [22]): 10%
Adrenochrome formation (Rattus norvegicus [23]): 2.29 nM min-1 (mg of protein)-1
Adrenochrome formation (Rattus norvegicus [24]): Inhibited
NADPH oxidation (nM min-1 (mg of protein)-1) (Rattus norvegicus [25]): 10
pIC50 (HT-29 [26]): 7.00
Activity (pBR322 plasmid DNA): 22%
Activity (P388 (Mus musculus)): 100%
optimal dose (P388 [27]): 0.25 mg/kg
optimal dose (P388 [28]): 0.25 mg/kg

COc1cccc2c1C(=O)c1c(O)c3c(c(O)c1C2=O)C[C@@](O)(C(=O)CO)C[C@@H]3O[C@H]1C[C@H](N)[C@H](O)[C@H](C)O1 [DOXORUBICIN]
inhibition in vivo at 2 mg/kg (MC-38 [29]): 29%
inhibition in vivo at 3 mg/kg (MC-38 [30]): 70%
inhibition in vivo at 4 mg/kg (MC-38 [31]): 93%
T/C (MC-38 [32]): 98%
Toxic deaths (MC-38 [33]): 0
Toxic deaths (MC-38 [34]): 0
Toxic deaths (MC-38 [35]): 3
Toxic deaths (MC-38 [36]): 8
T/C (MC-38 [37]): 250%
optimal dose (P388 [38]): 3 mg/kg
optimal dose (P388 [39]): 3.5 mg/kg

Reference: ChEMBL document CHEMBL1124291, “New actinomycin D analogues as superior chemotherapeutic agents against primary and advanced colon tumors and colon xenografts in nude mice” (J Med Chem, 1988)
